Source: PubChem
Many of the other results were omitted from the sample, so hits are more common in it than they were.
S1P4 ag: agonists of human S1P4 receptor | O95977 | S1P4-expressing cell line, agonist reporter assay | activation, % at 4.98 µM | actives 0.35% (n = 220,000) | AID 1509; in the data active = activation above about 11%
S1P3 antagonist: S1P3 (human) receptor antagonism. Q99500. CHO S1P3 NFAT-BLA reporter, FRET fluorescence, antagonist mode. inhibition, % at 4.98 µM. actives 0.27% (n = 170,000). AID 485;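 active = inhibition above the plate cutoff, the mean inhibition of test wells on that plate plus 3 SD, cut at about 28% in these data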;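 note: cells challenged with S1P at its EC80 of 0.8 µM; blue over green emission ratio from cleaved BLA substrate after 4 h stimulation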
S1P4 antag: blocks the human S1P4 receptor. O95977. inhibition, % at 4.98 µM. actives 0.26% (n = 220,000). S1P4-expressing cells, antagonist mode, reporter read-out; in the data active = inhibition above about 29%
Lmaj promast: reduces viability of Leishmania major promastigotes; resazurin fluorescence viability; inhibition, % at 10 µM; actives 9% (n = 200,000); AID 1063; in the data active = inhibition above about 50%;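 note: promastigotes grown with compound for 44 hours at 28 °C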
MDM2 E3 inh: inhibitors of human Mdm2 E3 ubiquitin ligase | cell-based MDM2 ubiquitination luciferase reporter, 2 h; 0 = plate control, 100 = twice control, blank-subtracted | signal enhancement, % at 5 µM | actives 0.11% (n = 210,000) | AID 1230;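 active = signal enhancement of 30% or more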;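 note: luminescence tracks abundance of the self-degrading MDM2-luciferase fusion protein; higher signal means inhibition of MDM2 E3 ligase activity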
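Assay system: stable mammalian line carrying autodegrading MDM2–luciferase fusion reporter; amount: 2000 cells seeded into each well; buffer or medium: DMEM; benchmarks: plate control and blank wells; signal: luciferase luminescence; timing: 2 h compound exposure at 37 °C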
Lmaj promast 1uM: L. major promastigote growth inhibition, 1 uM repeat | actives 13% (n = 1,100) | shares compounds with Lmaj promast | inhibition, % at 1 µM | resazurin fluorescence, 48 h | AID 1258;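 active = inhibition above about 50% in both repeat tests, limit read from the data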
S1P4 antag cf: confirmation of human S1P4 receptor antagonists | inhibition, % at 4.98 µM | S1P4-expressing cell line, antagonist mode, reporter read-out | shares compounds with S1P4 antag | actives 71% (n = 520); in the data active = inhibition above about 30%
S1P1 antagonist: counter-screen for S1P4 antagonists: antagonists of human S1P1; shares compounds with S1P4 antag; cell-based S1P1 antagonist counterscreen, inhibition; inhibition, % at 4.98 µM; actives 37% (n = 520); in the data active = inhibition above about 40%;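 note: receptor stimulated with S1P near its EC80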
Target sequence (P21453 whole entry, looked up): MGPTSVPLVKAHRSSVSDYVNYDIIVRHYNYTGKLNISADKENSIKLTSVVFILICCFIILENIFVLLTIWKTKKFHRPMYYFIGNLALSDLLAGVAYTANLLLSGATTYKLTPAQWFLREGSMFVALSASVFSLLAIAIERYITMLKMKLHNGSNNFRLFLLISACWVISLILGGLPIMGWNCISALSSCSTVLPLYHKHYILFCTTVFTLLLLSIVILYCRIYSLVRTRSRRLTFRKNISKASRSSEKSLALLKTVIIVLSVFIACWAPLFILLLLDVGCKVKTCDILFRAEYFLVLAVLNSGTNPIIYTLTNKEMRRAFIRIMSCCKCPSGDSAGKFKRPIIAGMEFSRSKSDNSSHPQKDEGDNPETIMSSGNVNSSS
Numbers stand for hits; 0 = inactive; - = no result given.

SMILES	S1P4 ag	S1P3 antagonist	S1P4 antag	Lmaj promast	MDM2 E3 inh	Lmaj promast 1uM	others
Cn1nc([N+](=O)[O-])nc1Sc1nnc(-c2ccccc2)o1	0	-	0	99	0	0
c1ccc2c(c1)CCOC2CNCCCN1CCCCC1 (configuration not stated)	0	-	0	56.2	0	0
COc1ccc(S(=O)(=O)N(C)C)cc1NCC(=O)Nc1cccc(C#N)c1	0	0	0	0	0	-
Cc1cc(/C=C2\Sc3ccccc3N2C)cc(C)[n+]1CC1CCCO1 (configuration not stated)	0	0	0	100.6	0	101.3
Cc1onc(-c2ccccc2Cl)c1C(=O)N1CCN(c2ncccn2)CC1	0	0	0	0	0	-
COc1ccc(OC)c(CN(CCCN2CCOCC2)C(=O)Nc2ccccc2)c1	0	-	0	0	0	-
Cc1ccc2c(n1)CC(C)(C)CC2=O	0	-	0	0	0	-
O=c1ccsn1Cc1ccccc1	0	0	33	101	0	0	S1P4 antag cf=36;S1P1 antagonist=0
CCN1CCN(c2cc(SC(C)C)nc(-c3ccc(OC)cc3)n2)CC1	0	-	0	100	0	0
CN(C)c1cc(N/N=C/c2ccc(Cl)cc2)nc(N(C)C)n1	0	0	0	78.1	0	73.8
CCOC(=O)C(C)(C)N(Cc1ccc(C)cc1)S(=O)(=O)c1ccc(Cl)c([N+](=O)[O-])c1	0	0	43	100	0	-	S1P4 antag cf=80;S1P1 antagonist=0
Cc1cccc(CSc2cccc3cccnc23)c1	0	-	38.6	100.3	0	0	S1P4 antag cf=95.6;S1P1 antagonist=64.7
CCC(NC(=O)Nc1nnc(C(F)(F)F)s1)(C(F)(F)F)C(F)(F)F	0	-	38	101	0	0	S1P4 antag cf=51;S1P1 antagonist=0
COc1ccccc1NC(=O)Nc1nc(C(C)(C)C)cs1	0	0	0	0	0	-
N#CC1=C(N)NC(=S)C(C(N)=O)C1c1ccc([N+](=O)[O-])cc1 (configuration not stated)	0	0	0	0	0	-
O=C(/C=C/c1ccccc1)CC(O)(c1ccccc1)C(F)(F)F (configuration not stated)	0	-	47	100	0	76	S1P4 antag cf=106;S1P1 antagonist=41
Cc1ccc(SCC(=O)Nc2ccc(S(N)(=O)=O)cc2)cc1	0	0	0	0	0	-
O=C(N/N=C/c1ccco1)c1cc([N+](=O)[O-])cc([N+](=O)[O-])c1	0	0	0	97.4	0	0
Cc1cc(C)cc(OCC(=O)Nc2ccc3c(c2)OCO3)c1	0	0	0	62	0	0
O=C(CSc1nc2ccc(Cl)cc2[nH]1)c1cccs1	0	0	0	-	-	-
Cc1nn(-c2ccccc2)c2c1C(O)n1c(nc3ccccc31)S2 (configuration not stated)	0	0	0	58.2	0	0
O=c1[nH]sc2ccccc12	0	0	32.4	67.0	0	0	S1P4 antag cf=91.2;S1P1 antagonist=0
CC(=O)Oc1c(C)cc(O)c2ccccc12	0	0	0	82.5	0	0
CCCCS(=O)(=O)/C=C\C=C/S(=O)(=O)CCCC	0	-	99.4	100.7	30.8	94.4	S1P4 antag cf=117.2;S1P1 antagonist=62.1
CC1=C(C(=O)Nc2ccccc2)C(c2cccnc2)n2ncnc2N1 (configuration not stated)	0	0	0	0	0	-
SMILES	S1P4 ag	S1P3 antagonist	S1P4 antag	Lmaj promast	MDM2 E3 inh	Lmaj promast 1uM	others
CN1CCC(OC(=O)COc2ccc(Br)cc2)CC1	0	0	0	0	0	-
CCC(=O)Nc1nc(C)c(-c2csc(Nc3ccccn3)n2)s1	0	0	0	62	0	0
Cc1ccc(S(=O)(=O)Nc2cccc3cccnc23)cc1	0	-	42	100	0	-	S1P4 antag cf=110;S1P1 antagonist=98
O=c1c(Cl)c(Cl)cnn1Cc1nnc(-c2ccc(Cl)cc2)o1	0	0	37	100	0	-	S1P4 antag cf=68;S1P1 antagonist=0
CC1CC(CCC(=O)NC(=S)Nc2ccc(Cl)cn2)C(=O)O1 (configuration not stated)	0	0	0	0	0	-
COc1ccc(NS(=O)(=O)c2cc(C)ccc2NC(=O)c2cc(C)oc2C)cc1	0	0	0	52	0	0
Cc1cccc(N2CCN(CC(O)COc3ccccc3Cl)CC2)c1 (configuration not stated)	0	0	0	-	-	-
N#Cc1cc(Oc2cccc3cccnc23)c(-n2nnc3ccccc32)cc1C#N	0	-	34	69	0	0	S1P4 antag cf=0;S1P1 antagonist=0
Cc1cc(C(=O)CCl)c(C)n1Cc1ccco1	0	0	0	100	0	93
CC(=O)Nc1ccc(C(=O)OCC(=O)NCc2ccccc2)cc1	0	0	0	0	0	-
O=C(CSc1nnc(-c2ccncc2)n1-c1ccccc1)Nc1ccc(C(=O)O)cc1	0	0	0	0	0	-
Cc1ccc(-c2cc(C(F)F)n3ncc(C(=O)N4CCCCC4c4cccnc4)c3n2)cc1 (configuration not stated)	0	0	0	95	0	0
CN(CCN1CCc2ccccc2C1)Cc1nc(Cc2ccccc2F)no1	0	0	0	85.1	0	71.7
N#C/C(=C\Nc1ccccc1O)c1nc2ccccc2o1	0	0	0	78.8	0	0
CC(=O)Nc1cc2c(cc1C(=O)C(C)C)OCCO2	0	0	0	0	0	-
O=C(NCc1cccnc1)c1ccc(Cn2c(=S)[nH]c3ccc(Br)cc3c2=O)cc1	0	0	0	0	0	-
Cc1ccc(-c2cc(-c3ccc(F)cc3)c(C#N)c(N)n2)o1	0	0	0	60.2	0	0
Cc1ccc(NC(=S)NCCN(C2CCCCC2)C2CCCC2)cc1	0	0	0	0	0	-
CCOC(=O)c1c(NC(=O)c2ccc(S(=O)(=O)N3CCOCC3)cc2)sc2c1CCN(C)C2	0	-	0	68	0	0
O=C(CSc1ccsc1[N+](=O)[O-])N1CCN(c2ccc(Cl)cc2)CC1	0	0	0	0	0	-
CC1=C(OC(=O)C(C)(C)C)C(C)(C)C(c2ccccc2)OC1=O (configuration not stated)	0	0	0	55.5	0	0
N=C(N)SCc1cn(-c2ccccc2)nc1-c1ccc(Br)cc1	0	0	0	101	0	79
CCCN1CNC(=S)N(c2cc(C)ccc2C)C1	0	-	0	0	-	-
CCN1CCc2c(OCc3ccccc3)cccc2C1=O	0	0	0	0	0	-
C=C(C)c1cccc(C(C)(C)NC(=O)N2CCCC(C)C2)c1 (configuration not stated)	0	-	0	0	0	-
Cc1ccc(N(C(=O)C2CCCC2)C2C=CS(=O)(=O)C2)cc1C (configuration not stated)	0	0	0	56.0	0	0
CCc1cccc(OCCN2CCCC2)c1	0	0	0	0	0	-
COc1cc(C(=O)OCC(=O)NC2CCS(=O)(=O)C2)ccc1OCc1c(C)noc1C (configuration not stated)	0	0	0	0	0	-
CNC(=S)N(Cc1ccc(Cl)cc1)Cc1cccs1	0	0	0	-	0	-
CCCc1nnc(NC(=O)CCC(=O)NC2CCCc3ccccc32)s1 (configuration not stated)	0	0	0	0	0	-
